One series has as its system A549. The experiment in a line: Cytotoxicity against human A549 cells assessed as growth inhibition incubated for 48 hrs by SRB assay. Conditions: A549, 48 h. (In general: The SRB assay estimates cell density from bound dye.)
Series [1] has as its system Drosophila. The experiment in a line: Anti-cancer activity in Drosophila harboring UAS-Ras V12 mutant assessed as increase in early pupal developmental differentiation at 10 to 50 uM, po. Conditions: dose 10-50 µM. The class given is functional, organism-based. The method in brief: (§1)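 UAS-RasV12 glial glioblastoma model (repo-GAL4/UAS-RasV12) in Drosophila, with Oregon R+ wild-type flies as control. Flies reared at 24 ± 1 °C on standard corn food containing compound at 10 or 50 μM. Percent of animals at each developmental stage (third instar larva, pupa) scored. Significance by Tukey's multiple comparisons test.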

For series [2], the system named is Drosophila. Kind of series: Anti-cancer activity in Drosophila harboring UAS-Ras V12 mutant assessed as improvement in third instar larval survivability at 10 to 50 uM, po. Format: functional, organism-based. Conditions: dose 10-50 µM. The method, boiled down:
as §1

Series [3] is described as follows: Cmax in male Wistar rat at 10 mg/kg, po measured up to 24 hrs by HPLC analysis. The class given is ADME, organism-based. The following applies: in vivo. The method, boiled down:
(§2)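 Overnight-fasted male Wistar rats, 200–250 g, single 10 mg kg−1 p.o. in 0.3% sodium CMC; blood at 0, 0.5, 1, 2, 4, 8, 16, 24 h into heparin tubes; plasma MeOH-extracted, HPLC (MeOH:H2O 85:15, 254 nm) against calibration curve; extravascular non-compartmental analysis; mean ± SD (n = 3).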

The subject of series [4] is Drosophila. The experiment in a line: Anti-cancer activity in Drosophila harboring UAS-Ras V12 mutant assessed as improvement in pupal development at 10 uM, po. The class given is functional, organism-based. The method, boiled down: as §1
Another series relates to MIA PaCa-2. The experiment in a line: Cytotoxicity against human MIA PaCa-2 cells assessed as growth inhibition incubated for 48 hrs by SRB assay. Conditions: MIA PaCa-2, 48 h.
Series [5] deals with Drosophila. Kind of series: Toxicity in wild-type Drosophila assessed as reduction in eclosion rate at 100 uM, po via food to female and male flies and measured in F1 generation flies after 15 days. Format: organism-based. The arrangement: scale not given: the % may be the effect or the level left. The following applies: in vivo, 360 h, time 15 day. The method in brief:
(§3)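 Ten virgin female and male Oregon R+ flies crossed on food containing compound (1, 10, 50, 100 or 200 μM), held at 24 ± 1 °C; F1 generation followed 15 days; percent eclosion versus untreated controls; Dunnett's multiple comparisons.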

Series [6] deals with Drosophila. The experiment in a line: Toxicity in wild-type Drosophila assessed as eclosion rate at 10 uM, po via food to female and male flies and measured in F1 generation flies after 15 days. Conditions: in vivo, 360 h, time 15 day. Format: organism-based. The method in brief: as §3
Series [7] has as its system Drosophila. Kind of series: Toxicity in wild-type Drosophila assessed as eclosion rate at 100 uM, po via food to female and male flies and measured in F1 generation flies after 15 days. Format: organism-based. The following applies: in vivo, 360 h, time 15 day. The method, boiled down:
as §3

A short description of series [8]: AUC (0 to 24 hrs) in male Wistar rat at 10 mg/kg, po measured up to 24 hrs by HPLC analysis. The class given is ADME, organism-based. The following applies: in vivo. The method, boiled down:
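Healthy male Wistar rats (200–250 g, n = 5), fasted overnight, given a single oral dose of 10 mg kg−1 in 0.3% sodium CMC. Blood collected under anaesthesia at 0, 0.5, 1, 2, 4, 8, 16 and 24 h into heparinized tubes. Plasma extracted with MeOH and analysed by HPLC (MeOH:H2O 85:15, detection at 254 nm) against a standard calibration curve. Parameters from a non-compartmental extravascular model.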

In series [9] the test system is Drosophila. The experiment in a line: Anti-cancer activity in Drosophila harboring UAS-Ras V12 mutant assessed as rescue of third instar larval lethality at 10 to 50 uM, po. Format: functional, organism-based. The following applies: dose 10-50 µM. The method, boiled down:
as §1

In the next series the test system is COLO 205. The experiment in a line: Cytotoxicity against human COLO 205 cells assessed as growth inhibition incubated for 48 hrs by SRB assay. The following applies: COLO 205, 48 h.
Series [10] has as its system Drosophila. The experiment in a line: Anti-cancer activity in Drosophila harboring UAS-Ras V12 mutant assessed as improvement in early pupal survivability at 10 to 50 uM, po. The class given is functional, organism-based. The following applies: dose 10-50 µM. The method in brief:
as §1

Series [11] can be described thus: MRT in male Wistar rat at 10 mg/kg, po measured up to 24 hrs by HPLC analysis. The class given is ADME, organism-based. The following applies: in vivo. The method in brief:
as §2

Series [12] deals with Drosophila. Kind of series: Toxicity in wild-type Drosophila assessed as eclosion rate at 1 uM, po via food to female and male flies and measured in F1 generation flies after 15 days. The class given is organism-based. Conditions: in vivo, 360 h, time 15 day. The method in brief: as §3
Series [13] deals with Drosophila. The experiment in a line: Anti-cancer activity in Drosophila harboring UAS-Ras V12 mutant assessed as improvement in larval development to pupal transition at 10 to 50 uM, po. Format: functional, organism-based. Conditions: dose 10-50 µM. The method in brief:
as §1

A short description of series [14]: Half life in male Wistar rat at 10 mg/kg, po measured up to 24 hrs by HPLC analysis. The following applies: in vivo. The class given is ADME, organism-based. The method in brief: as §2
The test system of series [15] is Drosophila. Kind of series: Toxicity in wild-type Drosophila assessed as reduction in eclosion rate at 200 uM, po via food to female and male flies and measured in F1 generation flies after 15 days. Format: organism-based. Set-up: scale not given: the % may be the effect or the level left. Conditions: in vivo, 360 h, time 15 day. The method, boiled down: as §3

Molecules are shown by their SMILES. Activity calls are given as the source filed them. The calls are words filed in the database; no cut-off is given here.

What is called GI50 is the concentration that inhibits growth by half. The term Cmax denotes the maximum level reached in the sampled fluid or tissue. As usually defined, the MRT is the average time that molecules of a dose stay in the body. For orientation: half-life means how long it takes for the measured level to halve. On to `Clc1ccc(-c2nnc(CN3CCN(C(c4ccccc4)c4ccc(Cl)cc4)CC3)o2)cc1` (stereo not drawn), for which the GI50 in the series with A549 amounted to 731 nM; with MIA PaCa-2 it was 2320 nM; in the series on COLO 205 it was 1220 nM. Besides, the result with Drosophila [1], in the series on Drosophila [2], in the series with Drosophila [4], with Drosophila [9], in the series with Drosophila [10] and in the series with Drosophila [13] was Active. Moreover, the highest level in [3] (Cmax) was 10300 ng/mL. Besides, the Activity with Drosophila [5] was 41%; in the series with Drosophila [6], ~ 84%; with Drosophila [7], under 50%; in the series with Drosophila [12], ~ 92%; in the series on Drosophila [15] it was 24%. This compound came in with an AUC in [8] of 32.06 µg/mL/h. In addition, the mean residence time (MRT) in series [11] was 3.42 h. The compound also had a half-life in series [14] of 127 min.

Values taken from ChEMBL document CHEMBL6134766, “Design, synthesis, and evaluation of benzhydrylpiperazine-based novel dual COX-2/5-LOX inhibitors with anti-inflammatory and anti-cancer activity” (RSC Med Chem, 2025).
